In PMC2034471 (Nucleic Acids Research, 2007):
Ends that are not written are not given here. Me2 = dimethylated (lysine)

Experiments:
[1] = system: ScRad9[754–947]; experiment: NMR titration of ScRad9[754–947] with histone peptides; type: binding, Saccharomyces cerevisiae; settings: ^1H-^15N HSQC, 600 MHz; protein 0.2–0.5 mM; 50 mM MES pH 6, 50 mM NaCl
How it was run: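 15N-labelled protein (0.2–0.5 mM) in 50 mM MES pH 6, 50 mM NaCl, 1 mM EDTA, 1 mM NaN3, protease inhibitors, TSP reference. Methyl-lysine H3-K79 and H4-K20 tail peptides titrated to 9-, 7-, 5- or 2-fold molar excess. Weighted shift |Δδ1H| + 0.1×|Δδ15N| plotted against ligand concentration; Kd fitted from the curves.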

[2] = system: mouse 53BP1 tudor fragment (1463–1617); experiment: isothermal titration calorimetry; type: binding; settings: 30°C; for Ka (ITC): 50 mM Tris/HCl pH 7.2, 50 mM NaCl, protein 18–33 µM, one-site model; for TΔS / ΔG / ΔH: ITC; for TΔS / ΔG: pH 7.2; for ΔH: pH 7.2, one-site model
How it was run: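 Protein in the cell titrated with H4-K20me2 or H4K20me2-long peptide, generally 10–15 times more concentrated, both equilibrated in the same buffer, by automatic 5–10 µl injections. The first 2 µl injection was excluded. Peaks were integrated and baseline-corrected. Heat of dilution was taken from peptide injected into buffer. One-site fitting gave n, Ka and ΔH.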

[3] = system: rad9Δ cells complemented with rad9ΔTudor allele; experiment: resistance of yeast cells to genotoxic stress, spot test; type: cell-based, Saccharomyces cerevisiae; settings: 10-fold serial dilutions on YPD plates with drug; versus wild-type RAD9
How it was run: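 The rad9Δ-L157 full RAD9 deletion strain carried a URA3 YCp50 plasmid: empty, wild-type RAD9 under its own promoter, or RAD9 lacking tudor aa 754–947. Overnight YPD cultures were diluted to OD 0.1 and grown 4–5 h. Tenfold dilutions were spotted on YPD ± camptothecin or 4-nitroquinoline 1-oxide, or plates given UV (120 J/m2) or X-rays (150 Gy, 2.5 Gy/min).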

[4] = target: Mm53BP1[1463–1617] (mouse) (UniProt P70399); experiment: NMR titration
[5] = aggregation / stability of Rad9 fragments in solution; type: physicochemical
[6] = system: histone H3; settings: GST fusion; ref [16],[32]; cited from earlier work
[7] = system: 146 bp double-stranded DNA; experiment: EMSA, 146 bp ds DNA; type: binding; settings: DNA 26 nM, 2- to 128-fold molar excess of protein
How it was run: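 146 bp fragment made by PCR on a pUC(357.4) digest template and 5′-end labelled with 32P-ATP/T4 polynucleotide kinase at 37°C. Protein fragments incubated with labelled DNA for 2 h at 22°C in 50 mM Tris–HCl pH 8.0, 1 mM EDTA, 1 mM AEBSF, 1 mM DTT, 50 mM NaCl, 0.1% triton X-100. Resolved on pre-run 6% native polyacrylamide (29:1) in 0.5× TEG at 70 V. Complexes detected by autoradiography of dried gels at –80°C.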

[8] = system: 10 bp oligonucleotide; settings: NMR; ref [15]; cited from earlier work
[9] = system: single-stranded and double-stranded DNA; settings: EMSA; human 53BP1; ref [33]; cited from earlier work
[10] = target: Mm53BP1[1463–1617] (mouse, UniProt P70399 1463-1617); experiment: ITC
[11] = system: H3 from calf thymus; experiment: GST-pulldown, binding to histone H3; settings: calf thymus H3, immunoblotting after elution from beads; data not shown
[12] = system: DNA; experiment: surface plasmon resonance, DNA binding; settings: versus wild-type ScRad9[754–931]; data not shown

## KRHRK*ILRD [yeast H4K20me2]
[1]
  binding to ScRad9[754–947] (^1Hn and ^15N chemical shifts): cannot bind

## GKGGAKRHRK*VLRDNIQGK [H4-K20me2-long]
[2]
  Ka (ITC): 110000 ± 16000 M⁻¹
  TΔS: 4.6 kcal/mol
  ΔG: –6.9 kcal/mol
  ΔH: –2.3 ± 0.1 kcal/mol

## CC[C@@]1(O)C(=O)OCc2c1cc1n(c2=O)Cc2cc3ccccc3nc2-1 [camptothecin]
[3]
  sensitivity of rad9ΔTudor cells to DNA damage: hypersensitivity to DNA damage which was particularly pronounced

## KRHRK*VLRD [metazoan H4K20me2]
[1]
  binding to ScRad9[754–947] (^1Hn and ^15N chemical shifts): cannot bind
[2]
  Ka (ITC): 130000 ± 16000 M⁻¹
  TΔS: 4.9 kcal/mol
  ΔG: –7.1 kcal/mol
  ΔH: –2.2 ± 0.1 kcal/mol

## O=[N+]([O-])c1cc[n+]([O-])c2ccccc12 [4-nitroquinoline 1-oxide]
[3]
  sensitivity of rad9ΔTudor cells to DNA damage: hypersensitivity to DNA damage

## H3-K79me2 peptide
[4]
  Kd: 1500 µM

B1: GST-ScRad9[750–917]: Rad9 construction reported by two different groups; stability by NMR tested here (protein, UniProt P14737 750-917, looked up, fragment)
chain: ETGSGKDSKEQSYVFPEGIRTADNSFLSKDDIIFGNAVWCQYTWNYKFYPGILLEVDTNQDGCWIYFETGRSLTKDEDIYYLDIRIGDAVTFDGNEYVVVGLECRSHDLNIIRCIRGYDTVHLKKKNASGLLGKRTLIKALSSISLDLSEWAKRAKIILEDNEKNKGD
modifications: GST tag
[5]; after 2.5 h at 30°C
  NMR signal lost: 40%
[6]
  capture of histone H3: capture of histone H3

B2: Mm53BP1[1463–1617]: mouse 53BP1 fragment 1463–1617, tandem tudor region (protein)
chain: PFQAATGSSDGLDSSSSGNSFVGLRVVAKWSSNGYFYSGKITRDVGAGKYKLLFDDGYECDVLGKDILLCDPIPLDTEVTALSEDEYFSAGVVKGHRKESGELYYSIEKEGQRKWYKRMAVILSLEQGNRLREQYGLGPYEAVTPLTKAADISLD
[7]
  interaction with 146 bp ds DNA by gel retardation: could not detect any interaction
[8]
  affinity for 10 bp oligonucleotide, in words: millimolar affinity interaction

B3: 1480–1616: human 53BP1 fragment 1480–1616 containing the tudor region (protein, UniProt Q12888 1480-1616, looked up, fragment)
chain: SSPGNSFVGLRVVAKWSSNGYFYSGKITRDVGAGKYKLLFDDGYECDVLGKDILLCDPIPLDTEVTALSEDEYFSAGVVKGHRKESGELYYSIEKEGQRKWYKRMAVILSLEQGNRLREQYGLGPYEAVTPLTKAAD
[9]
  interaction with DNA in vitro: interact with single-stranded and double-stranded DNA in vitro

## GKGGAKRHRKVLRDNIQGK (K* dimethylated (K20, tenth residue of the peptide)) [Metazoan H4-K20me2-long peptide]
[10]
  Ka: 110000 M⁻¹
  Kd: 8.8 µM
  dH: -2.3 ± 0.1 kcal/mol
  stoichiometry N: 1

B4: GST-ScRad9[754–947]: GST fusion of ScRad9[754–947] (protein)
chain: GKDSKEQSYVFPEGIRTADNSFLSKDDIIFGNAVWCQYTWNYKFYPGILLEVDTNQDGCWIYFETGRSLTKDEDIYYLDIRIGDAVTFDGNEYVVVGLECRSHDLNIIRCIRGYDTVHLKKKNASGLLGKRTLIKALSSISLDLSEWAKRAKIILEDNEKNKGDAYRYLRHPIRGRKSMTNVLSPKKHTDDEKD
modifications: left off: GST, end not stated, kept
[11]
  H3 captured in GST-pull-down: not together

B5: fragments 1319–1480: human 53BP1 fragment 1319–1480 containing the RG-rich stretch (protein, UniProt Q12888 1319-1480, looked up, fragment)
chain: TSLSAMHSSGSSGKGAGPLRGKTSGTEPADFALPSSRGGPGKLSPRKGVSQTGTPVCEEDGDAGLGIRQGGKAPVTPRGRGRRGRPPSRTTGTRETAVPGPLGIEDISPNLSPDDKSFSRVVPRVPDSTRRTDVGAGALRRSDSPEIPFQAAAGPSDGLDAS
[9]
  interaction with DNA in vitro: interact with single-stranded and double-stranded DNA in vitro

B6: ScRad9[754–931]: shorter fragment 754–931 of S. cerevisiae Rad9 (protein, UniProt P14737 754-931, looked up, fragment)
chain: GKDSKEQSYVFPEGIRTADNSFLSKDDIIFGNAVWCQYTWNYKFYPGILLEVDTNQDGCWIYFETGRSLTKDEDIYYLDIRIGDAVTFDGNEYVVVGLECRSHDLNIIRCIRGYDTVHLKKKNASGLLGKRTLIKALSSISLDLSEWAKRAKIILEDNEKNKGDAYRYLRHPIRGRKS
[5]
  aggregation propensity / rate relative to ScRad9[754–947]: same aggregation propensity

B7: ScRad9[754–931,C789A,C812S,C853S] (protein, UniProt P14737 754-931, looked up, variant C789A C812S C853S)
chain: GKDSKEQSYVFPEGIRTADNSFLSKDDIIFGNAVWAQYTWNYKFYPGILLEVDTNQDGSWIYFETGRSLTKDEDIYYLDIRIGDAVTFDGNEYVVVGLESRSHDLNIIRCIRGYDTVHLKKKNASGLLGKRTLIKALSSISLDLSEWAKRAKIILEDNEKNKGDAYRYLRHPIRGRKS
[12]
  DNA-binding capacity by surface plasmon resonance: looses the DNA-binding capacity
[5]
  aggregation propensity / rate relative to ScRad9[754–947]: 1.5 times faster

## KRHRK(Me2)VLRD [Metazoan H4-K20me2 peptide]
[10]
  Ka: 130000 M⁻¹
  Kd: 7.7 µM
  dH: -2.2 ± 0.1 kcal/mol
  stoichiometry N: 1
